Source: PubChem BioAssay
Calls of active or inactive are those of the source.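 Rule for the calls, unless noted: active = compounds giving at least 50% inhibition in the cell-based MKP-3 phosphatase rescue imaging test; inactive = the rest.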

Key:
[1] = inhibitors of TNFa-induced NFkB p65 translocation, primary screen, imaging, HUVEC, MLSMR starter and 10KST1 sets (AID 438;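 active = inhibition above 20% together with a positive visual image hit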;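 note: compound added about 3h40 before a 20 min TNFalpha stimulation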;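 for inhibition: signal is the nuclear over cytoplasmic p65 intensity ratio per well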); details: HUVEC TNFa-induced p65 nuclear translocation; cell count: measured here: nuclei count (cytotoxicity indicator), at 2.08 µM; inhibition: at 2 µM, stronger effect = higher value, 0% TNFa-plus-vehicle, 100% no-TNFa wells
[2] = inhibitors of E-selectin induction by TNFa, primary screen, imaging, HUVEC, immunofluorescence, MLSMR starter and 10KST1 sets (AID 487;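 active = visually confirmed hit in the image check and inhibition above 20%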;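 for inhibition: signal is fraction of cell area covered by stained E-selectin grains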;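 for nuclei count: 100% = median nuclei count of all wells on the same plate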); details: HUVEC TNFalpha-induced E-selectin immunofluorescence imaging, at 2 µM; inhibition: stronger effect = higher value; nuclei count: measured here: cell number, toxicity
[3] = DUSP6 inhibitors restoring Erk phosphorylation by chemical complementation, primary imaging in DUSP6-transfected HeLa (AID 609); details: HeLa MKP-3 transfected, phospho-Erk imaging KS statistic, at 10 µM, cells stimulated with TPA for 15 min;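 for inhibition: phospho-Erk level distribution per well compared with pooled transfected vehicle control wells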
[4] = target: Dual specificity protein phosphatase 6 (Homo sapiens) (UniProt Q16828); test: as above; details: HeLa MKP-3 transfected, phospho-Erk imaging KS statistic; at 10 µM; stronger effect = higher value; cells stimulated with TPA for 15 min
[5] = target: Voltage-gated potassium channel subunit beta-2 (Rattus norvegicus) (UniProt P62483); test: KvBeta enzyme negative modulators, primary screen, biochemical, NADPH fluorescence (AID 622;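 active = fluorescence slope higher than the sample average by over 3 SD, cut at about -0.22 in these data, passing the limit was not always enough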;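 note: slope of raw intensity against log time taken from 70 to 1610 s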); details: recombinant KvBeta, 4-cyanobenzaldehyde reduction, at 10 µM, stronger effect = higher value
[6] = target: Voltage-gated potassium channel subunit beta-2 (Rattus norvegicus) (UniProt P62483); test: KvBeta positive modulators, primary screen, biochemical, NADPH fluorescence (AID 623;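 active = NADPH fluorescence slope more negative than the mean of all samples by about 3 SD, 99.7% confidence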;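 note: fluorescence intensity change per second fitted from 20 to 320 s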); details: Recombinant KvBeta, NADPH fluorescence decrease slope, 10 min; at 10 µM; stronger effect = lower value
[7] = target: Muscarinic acetylcholine receptor M4 (Homo sapiens) (UniProt P08173); test: compounds altering M4/GIRK thallium flux, either direction, primary screen, M4 allosteric agonist project, cell-based, HEK293 M4/GIRK, BTC-AM (AID 625;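 active = fluorescence slope after compound addition differing from the mean of all tested samples at 99.7% confidence, mostly higher but some lower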;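 note: thallium influx through GIRK channels coupled to M4 in HEK293 cells with BTC-AM dye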); details: at 10 µM, actives lie on both sides
Outline: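 Material: M4/GIRK1/GIRK2 stable HEK293 cell line. Medium: pH 7.3 thallium assay buffer. Dosing: single compound concentration, 10 µM final. Schedule: 1 h dye loading, 2 min kinetic read. Measured by: kinetic fluorescence with BTC-AM dye. Read-out: post-addition slope, 15–24 s, of baseline-normalized fluorescence. Benchmarks: carbachol and DMSO controls.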

[8] = inhibitors of larval lipid processing in zebrafish, primary screen, whole organism, PED6 fluorescence, gall bladder and intestine (AID 686;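 active = a full or partial loss of lipid-probe fluorescence in the fish gall bladder, intestine or both, judged by eye; inactive = no fluorescence loss, or compound toxic to the fish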;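 note: larvae 5 to 7 days old with five fish per well; signal comes from phospholipase A2 cleavage of quenched PED6 carried via bile; overnight exposure to compound and PED6 before scoring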); details: Zebrafish larvae PED6 lipid processing, fluorescence scoring; screened at 20 µM (by protocol)
Outline: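 System: live zebrafish larvae aged 5-7 days, whole organism; measure: graded gall bladder and intestinal fluorescence inhibition per well; incubation: overnight exposure; reagent: ingested quenched lipid PED6 at 100 nM; signal: By-eye fluorescence microscopy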

[9] = inhibitors of Chlamydomonas gravitaxis, primary screen, whole organism, Chlamydomonas reinhardtii, WT vs cilia-less mutant, absorbance, 96-well (AID 463189;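 active = inhibition at or above 50% relative to wild type and mutant plate controls; inactive = inhibition below 50%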;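 note: 0% = wild type cc124 cells in DMSO and 100% = ciliumless bld1 mutant cells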); details: OD600 absorbance, 2 days, at 10 µM, stronger effect = higher value
[10] = measured here: cell density z-score
[11] = measured here: nuclear c-Myc green intensity z-score
[12] = measured here: nuclear pErk red intensity z-score, stronger effect = higher value

Chain of Dual specificity protein phosphatase 6 (Homo sapiens) (Q16828 whole entry, looked up): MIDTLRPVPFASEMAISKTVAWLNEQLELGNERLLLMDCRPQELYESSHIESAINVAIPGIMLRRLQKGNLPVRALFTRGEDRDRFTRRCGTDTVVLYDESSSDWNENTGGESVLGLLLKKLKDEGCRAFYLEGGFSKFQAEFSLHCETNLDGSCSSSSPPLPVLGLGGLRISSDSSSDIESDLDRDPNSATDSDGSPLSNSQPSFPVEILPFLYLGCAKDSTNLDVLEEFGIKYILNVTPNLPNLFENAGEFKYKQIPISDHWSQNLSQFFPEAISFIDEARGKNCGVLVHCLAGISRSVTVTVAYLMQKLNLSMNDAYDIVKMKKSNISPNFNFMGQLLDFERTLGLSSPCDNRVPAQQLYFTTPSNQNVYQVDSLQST
Chain of Muscarinic acetylcholine receptor M4 (Homo sapiens) (P08173 whole entry, looked up): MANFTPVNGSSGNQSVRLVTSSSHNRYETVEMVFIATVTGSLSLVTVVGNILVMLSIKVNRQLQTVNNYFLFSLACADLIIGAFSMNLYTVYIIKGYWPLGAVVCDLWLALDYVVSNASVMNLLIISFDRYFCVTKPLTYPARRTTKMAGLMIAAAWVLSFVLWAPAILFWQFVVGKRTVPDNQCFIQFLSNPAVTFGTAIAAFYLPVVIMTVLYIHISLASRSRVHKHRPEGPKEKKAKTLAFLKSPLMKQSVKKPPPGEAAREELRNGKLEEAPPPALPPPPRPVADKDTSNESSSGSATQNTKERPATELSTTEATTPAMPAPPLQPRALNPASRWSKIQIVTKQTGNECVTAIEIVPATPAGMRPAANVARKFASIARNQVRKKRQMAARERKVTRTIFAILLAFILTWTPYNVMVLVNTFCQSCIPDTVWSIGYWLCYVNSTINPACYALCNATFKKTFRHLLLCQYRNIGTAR
Chain of Voltage-gated potassium channel subunit beta-2 (Rattus norvegicus) (P62483 whole entry, looked up): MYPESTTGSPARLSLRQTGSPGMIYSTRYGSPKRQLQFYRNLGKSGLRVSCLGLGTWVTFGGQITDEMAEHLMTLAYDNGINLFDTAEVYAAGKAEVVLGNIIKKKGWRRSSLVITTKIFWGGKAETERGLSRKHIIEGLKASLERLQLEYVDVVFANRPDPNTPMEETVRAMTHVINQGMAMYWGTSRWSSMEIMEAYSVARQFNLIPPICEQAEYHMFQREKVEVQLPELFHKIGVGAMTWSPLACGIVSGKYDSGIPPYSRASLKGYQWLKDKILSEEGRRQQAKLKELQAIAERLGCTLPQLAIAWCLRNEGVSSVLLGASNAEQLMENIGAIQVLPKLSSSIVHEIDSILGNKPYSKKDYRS

SMILES	cell count [1]	inhibition [1]	inhibition [2]	nuclei count [2] [%]	z-score [3, 10]	z-score [3, 11]	z-score [3, 12]	inhibition [4]	fluorescence slope [5]	NADPH fluorescence slope [6]	fluorescence slope [7]	outcome [8]	inhibition [9]
O=c1[nH]c2cnccc2n1-c1ccccc1	546	1.5% (inactive)	-390% (inactive)	162	1.25	-0.89	-1.07	9.91% (inactive)	-0.404 (inactive)	-4.6e-05 (inactive)	0.00569 (inactive)	inactive	-6.57% (inactive)
Cc1cccn2c(=O)c3cc(C(N)=S)c(=N)n(CCCOC(C)C)c3nc12	637	-5.4% (inactive)	-92.7% (inactive)	153	1.81	-0.956	-1.49	12.7% (inactive)	-0.447 (inactive)	-3.3e-05 (inactive)	0.00286 (inactive)	inactive	145% (active)
CCOC(=O)CSc1nnc(C)c(=O)[nH]1	670	-5.5% (inactive)	-201% (inactive)	163	-0.66	0.692	1.49	-16.8% (inactive)	-0.476 (inactive)	-4.6e-05 (inactive)	0.0066 (inactive)	inactive	-3.91% (inactive)
O=C(NCCc1ccccc1)/C(=N\O)c1ccccc1	555	-5.6% (inactive)	19.1% (inactive)	182	1.61	-1.77	-0.308	13.9% (inactive)	-0.404 (inactive)	-8.5e-06 (inactive)	0.00486 (inactive)	inactive	2.81% (inactive)
CCC(=O)N(Cc1cccs1)C1CCOC(C)(C)C1 (configuration not stated)	541	6.5% (inactive)	6.3% (inactive)	166	0.577	-0.186	0.0071	1.9e-07% (inactive)	-0.389 (inactive)	-3e-05 (inactive)	0.00514 (inactive)	inactive	11.9% (inactive)
Nc1c2c(nc3ccccc13)N(C1CCCCC1)CC2	670	21.3% (inactive)	7.4% (inactive)	98.7	-0.086	0.000792	-0.245	-15.1% (inactive)	-0.46 (inactive)	-2.9e-05 (inactive)	0.00444 (inactive)	inactive	62.2% (active)
CCc1nc(N2CCCC2)c(C#N)c2c1CCCC2	422	2.1% (inactive)	-71.3% (inactive)	118	-1.3	0.104	0.215	-6.59% (inactive)	-0.506 (inactive)	3e-05 (inactive)	0.00476 (inactive)	inactive	-11.4% (inactive)
CC(=O)C1=C(O)C(=O)N(c2ccc(S(N)(=O)=O)cc2)C1c1ccccc1F (configuration not stated)	382	-5.4% (inactive)	14.5% (inactive)	138	-0.839	-1.6	0.715	11.9% (inactive)	-0.476 (inactive)	-0.000111 (inactive)	0.00408 (inactive)	inactive	-4.73% (inactive)
CCC(=O)Nc1ccc(-c2nnc(SCC(=O)NCC3CCCO3)n2C)cc1 (configuration not stated)	656	-4.5% (inactive)	10.4% (inactive)	160	-0.113	1.6	0.412	-2.09% (inactive)	-0.5 (inactive)	-5.7e-05 (inactive)	0.0052 (inactive)	inactive	-4.35% (inactive)
CCC1(C)Cc2c(sc(NC(=O)CCC(=O)O)c2C#N)CO1 (configuration not stated)	525	-3.4% (inactive)	-47% (inactive)	165	1.02	0.907	0.102	9.91% (inactive)	-0.382 (inactive)	-5.7e-05 (inactive)	0.00482 (inactive)	inactive	-2.53% (inactive)
CC1(C)C2CCC1(C)C(OC(=O)CC(=O)O)C2 (configuration not stated)	566	-2% (inactive)	-63.5% (inactive)	143	0.899	-0.605	0.67	1.98% (inactive)	-0.382 (inactive)	-4.1e-05 (inactive)	0.00679 (inactive)	inactive	5.19% (inactive)
Cc1ccccc1N1C(=O)C2ON(c3ccccc3)C(c3cccnc3)C2C1=O (configuration not stated)	541	-7% (inactive)	20.1% (inactive)	88.7	1.39	0.945	-1.38	7.7% (inactive)	-0.502 (inactive)	-4.4e-05 (inactive)	0.00555 (inactive)	inactive	-7.8% (inactive)
CCCC1CC(=O)OC1(C)C(=O)CSc1n[nH]c(-c2ccccc2)n1 (configuration not stated)	686	-3.7% (inactive)	-35.6% (inactive)	142	0.882	0.0839	-0.223	-9.66% (inactive)	-0.472 (inactive)	-1.5e-05 (inactive)	0.00594 (inactive)	active; no signal in intestine only	-3.69% (inactive)
CCCCCSc1nc(C)c(CC(=O)O)c(=O)[nH]1	400	-8.8% (inactive)	-27.1% (inactive)	114	0.718	-0.507	-1.88	1.04% (inactive)	-0.477 (inactive)	-5.1e-06 (inactive)	0.00563 (inactive)	inactive	34.5% (inactive)
